MEKK2wt PB1 HTS: raises or lowers MEK5 binding to wildtype human MEKK2 PB1 domain | Q9Y2U5 | bead flow cytometry, Alexa488-MEK5 binding to MEKK2 WT; actives lie on both sides | binding response (% of control), % at 10 µM | hit rate 1.1% among 290,000 | AID 1531; in the data active means binding response below about 67% or above about 130%
ABCB1 block: inhibitors of human ABCB1 transporter, ABCG2 counter-screen. AID 1326. P08183. inhibition, % at 6.6 µM. CCRF-Adr cells, JC-1 efflux, flow cytometry. hit rate 0.067% among 190,000; in the data active means inhibition above about 40%;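 further: 0% = vehicle and 100% = reference inhibitor; higher value means more JC-1 retained so stronger ABCB1 efflux block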
Target sequence (P08183 whole entry, looked up): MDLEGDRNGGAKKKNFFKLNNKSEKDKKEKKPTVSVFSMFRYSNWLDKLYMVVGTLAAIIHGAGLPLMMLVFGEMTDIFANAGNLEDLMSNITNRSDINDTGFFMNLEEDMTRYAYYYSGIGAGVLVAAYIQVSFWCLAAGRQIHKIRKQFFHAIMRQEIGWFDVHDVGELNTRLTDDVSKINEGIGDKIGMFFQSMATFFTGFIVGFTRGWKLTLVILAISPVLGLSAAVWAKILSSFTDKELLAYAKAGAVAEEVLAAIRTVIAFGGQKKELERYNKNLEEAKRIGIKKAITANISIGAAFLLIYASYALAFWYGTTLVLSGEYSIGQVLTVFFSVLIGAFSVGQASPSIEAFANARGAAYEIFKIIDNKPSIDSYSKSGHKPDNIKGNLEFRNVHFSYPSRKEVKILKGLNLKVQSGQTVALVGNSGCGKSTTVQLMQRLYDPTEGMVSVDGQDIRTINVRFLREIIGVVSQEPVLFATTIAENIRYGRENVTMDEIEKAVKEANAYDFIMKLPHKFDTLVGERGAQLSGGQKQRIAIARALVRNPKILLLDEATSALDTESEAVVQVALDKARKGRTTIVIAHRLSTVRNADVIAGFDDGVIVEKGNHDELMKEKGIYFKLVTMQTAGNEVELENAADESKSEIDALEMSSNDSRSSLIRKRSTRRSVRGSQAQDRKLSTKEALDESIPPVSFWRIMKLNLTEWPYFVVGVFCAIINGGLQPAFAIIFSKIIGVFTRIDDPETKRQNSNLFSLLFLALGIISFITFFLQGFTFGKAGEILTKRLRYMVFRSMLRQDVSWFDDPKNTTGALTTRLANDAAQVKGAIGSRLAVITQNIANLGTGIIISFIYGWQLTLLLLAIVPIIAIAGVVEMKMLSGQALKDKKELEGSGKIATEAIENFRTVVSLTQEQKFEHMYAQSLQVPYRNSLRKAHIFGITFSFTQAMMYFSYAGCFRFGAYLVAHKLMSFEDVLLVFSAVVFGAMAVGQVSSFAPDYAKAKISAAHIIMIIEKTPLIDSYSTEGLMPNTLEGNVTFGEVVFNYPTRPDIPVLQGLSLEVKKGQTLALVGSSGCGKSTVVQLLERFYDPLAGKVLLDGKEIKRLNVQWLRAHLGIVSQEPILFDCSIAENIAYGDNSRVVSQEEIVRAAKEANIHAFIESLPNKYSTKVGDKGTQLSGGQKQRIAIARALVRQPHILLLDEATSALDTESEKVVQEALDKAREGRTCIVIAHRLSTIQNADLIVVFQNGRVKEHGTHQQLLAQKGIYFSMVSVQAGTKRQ
MEKK3 PB1 HTS: modulators (inhibitors or enhancers) of MEK5 binding to human MEKK3 PB1 domain. bead-based flow cytometry, Alexa488-MEK5 binding to MEKK3; actives lie on both sides; 0 = blocked by unlabeled MEK5, 100 = vehicle. binding response (% of control), % at 10 µM. hit rate 1.4% among 290,000. AID 1529;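 active means binding response more than 3 SD above or below the average of its plate-row segment, actives on both sides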;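 further: Alexa488 bead fluorescence after subtracting the streptavidin-only scavenger bead signal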
WT yeast gro inh: growth inhibition of WT yeast, mitochondrial fusion screen | inhibition, % at 10 µM | AID 1362 | mitochondrial fusion phenotypic screen, WT strain | hit rate 2.1% among 190,000; in the data active means inhibition above about 58%; tested in S. cerevisiae
ABCG2 block: inhibitors of human ABCG2 transporter, ABCB1 counter-screen; Q9UNQ0; IgMXP3 cells, JC-1 efflux, flow cytometry; inhibition, % at 6.6 µM; hit rate 0.1% among 190,000;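 active means inhibition above 80%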;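 further: 0% = DMSO and 100% = nicardipine control wells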
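Measure – % inhibition of efflux relative to nicardipine and DMSO · Test system – ABCG2 IgMXP3 and barcoded ABCB1 CCRF-Adr cell mix · Control set – nicardipine as high control, DMSO as low control · Compound – one concentration, 6.6 µM final · Signal – flow cytometry of retained JC-1 fluorescence · Timing – 10 min exposure at 25 °C with rotation, no wash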
MEKK2mut PB1 HTS: signal of MEK5 binding to mutant human MEKK2 PB1 domain | bead flow cytometry, Alexa488-MEK5 binding to MEKK2 mutant | hit rate 0.35% among 290,000 | percent response, % at 10 µM | AID 1530; in the data active means percent response above about 24%, passing the limit was not always enough
MEKK2wt confirm: raises or lowers MEK5 binding to wildtype human MEKK2, retest | shares compounds with MEKK3 PB1 HTS | bead flow cytometry, Alexa488-MEK5 binding to MEKK2 WT; actives lie on both sides | binding response (% of control), % at 10 µM | hit rate 2.4% among 5,900; in the data active means binding response below about 16% or above about 210%; inactive means in between
MEKK2mut confirm: signal of MEK5 binding to mutant human MEKK2, retest | bead flow cytometry, Alexa488-MEK5 binding to MEKK2 mutant | hit rate 2% among 5,900 | shares compounds with MEKK3 PB1 HTS | percent response, % at 10 µM; in the data active means percent response mostly above about 71%, no sharp cut-off; inactive means mostly below about 38%;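 further: higher means compound restores mutant binding toward wildtype level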
MEKK3 confirm: MEKK3-MEK5 PB1 inhibition, single concentration confirmation; hit rate 1.8% among 5,900; bead flow cytometry, Alexa488-MEK5 binding to MEKK3; active compounds read low; shares compounds with MEKK3 PB1 HTS; binding response (% of control), % at 10 µM;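 active means binding response below 72% of control, or above a set upper limit, though filed actives all read lower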;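 further: 100% = DMSO only wells and 0% = binding blocked by excess unlabeled MEK5; lower values mean stronger disruption of MEK5 binding to MEKK3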
The depositor's hits bear a star; nt = no result given; ! = not confirmed by another sample; [ ] = dose if it differs, or a comment. Hits are enriched below; roughly 3.5% of the tested compounds scored in any of these assays.

SMILES	MEKK2wt PB1 HTS	ABCB1 block	MEKK3 PB1 HTS	WT yeast gro inh	ABCG2 block	MEKK2mut PB1 HTS	MEKK2wt confirm	MEKK2mut confirm	MEKK3 confirm
C=CCn1c(SCC(=O)c2c(N)n(C)c(=O)n(C)c2=O)nnc1-c1ccccc1F	85.0	0.2	107.0	-15.0	1.3	108.0*	101.0	2.0	103.0
CN(C)CCOc1ccc(C(C)(C)c2ccccc2)cc1	110.0	0.7	107.0	-4.4	1.2	13.0	nt	nt	nt
Cc1nnc(SCc2ccccc2)n(N)c1=O	93.0	0.3	69.0*[inhibitor]	-27.1	-1.4	-1.0	100.0	-2.0	103.0
O=C(O)CCn1c(CO)nc2ccccc21	107.0	0.5	129.0*	0.7	1.1	-1.0	106.0	5.0	105.0
OC(COCc1ccc(Cl)cc1)CN1CCCCC1 (stereo not drawn)	97.0	nt	97.0	nt	nt	-6.0	nt	nt	nt
CCN1C(=O)/C(=C/C=C2\N(CC)c3cc(S(=O)(=O)N(C)C)ccc3N2c2ccccc2)SC1=S	53.0*[inhibitor]	nt	81.0	nt	nt	-4.0	39.0	-22.0	76.0
O=C(O)/C=C(\Oc1ccccc1)C1(O)CCCCC1	103.0	nt	101.0	nt	nt	0.0	nt	nt	nt
CC(=O)c1ccccc1NC(=O)COC(=O)/C(=C/c1ccccc1)n1nnnc1C	109.0	nt	105.0	nt	nt	5.0	nt	nt	nt
O=C(CNC(c1ccccc1)c1ccccc1)Nc1ccccc1-c1ccccc1	103.0	1.1	96.0	-7.2	2.3	11.0	nt	nt	nt
O=C(NC(=S)Nc1ccc2nc[nH]c2c1)c1ccccc1	111.0	nt	105.0	nt	nt	9.0	nt	nt	nt
CN1CCN(c2ccc(C(CC(N)=O)NC(=O)Cc3cccc4ccccc34)cc2[N+](=O)[O-])CC1 (stereo not drawn)	96.0	nt	97.0	nt	nt	-4.0	nt	nt	nt
O=C(O)c1cc(Cl)c(Cl)cc1C(=O)N1CCOCC1	100.0	0.6	98.0	2.7	0.9	1.0	nt	nt	nt
CCCCCCCCCCCCCCCC[n+]1ccc(C(N)=O)cc1	139.0*	0.5	106.0	99.2*	5.5	1.0	157.0	31.0	104.0
CCOc1ccccc1OCC(=O)Nc1ccc(S(=O)(=O)Nc2ncccn2)cc1	97.0	0.1	87.0	-3.2	0.7	-3.0	nt	nt	nt
CCN(CC)CC(=O)Nc1ccc2c(c1)Nc1ccccc1CC2	135.0*	11.0	109.0	10.8	65.2	13.0	147.0	30.0	112.0
CC(C)(C)c1ccc(C(=O)Nc2cccc(-n3cnnn3)c2)cc1	103.0	nt	101.0	nt	nt	-8.0	nt	nt	nt
Cc1ccc(S(=O)(=O)NCC(=O)N2CCOCCOCCOCC2)cc1	98.0	nt	98.0	nt	nt	6.0	nt	nt	nt
CN1CCN(CCCN2c3ccccc3Sc3ccc(C(F)(F)F)cc32)CC1	168.0*	1.0	84.0	92.6*!	0.0	16.0	137.0	21.0	106.0
Cc1sc2ncn(/N=C/c3ccco3)c(=O)c2c1C	111.0	nt	102.0	nt	nt	12.0	nt	nt	nt
O=C(COC(=O)COc1ccc(Cl)cc1Cl)Nc1cccnc1Cl	105.0	-0.1	137.0*	7.4	8.0	-1.0	103.0	2.0	102.0
Cc1ccc(N2C(=O)c3ccc(C(=O)N4CCOCC4)cc3C2=O)cc1C	107.0	24.4	104.0	-7.0	39.0	2.0	nt	nt	nt
CCOC(=O)C1CCN(C(=O)CCS(=O)(=O)c2ccc3c(c2)CCN3C(C)=O)CC1	116.0	0.3	126.0*	-10.8	10.8	5.0	102.0	2.0	101.0
CCS(=O)(=O)N1N=C(c2ccc(NS(C)(=O)=O)cc2)CC1c1ccccc1 (stereo not drawn)	nt	0.3	32.0*[inhibitor]	-7.5	0.5	nt	76.0	-9.0	74.0
OCCCCNCc1ccc(OCc2ccc(Cl)cc2)cc1	181.0*	-0.5	108.0	24.1	0.0	37.0*	107.0	3.0	101.0
